Measurements: ChEMBL document CHEMBL1155455
Calls of active or inactive are those of the source. The calls are words filed in the database; no cut-off is given here.

Assays:
Rattus norvegicus [1] = assay: Antidiuretic activity in sc dosed Sprague-Dawley rat assessed as inhibition of U50488-induced urine output administered immediately after water loading measured after 5 hrs on week 1; format: functional, organism-based
Outline: (§1)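 Adult male Sprague-Dawley rats, groups of four. […] Urine collected hourly for 5 h in metabolic chambers, at week 0 and week 1 without redosing. Analysis by repeated-measures ANOVA and Dunnett's test.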

Rattus norvegicus [2] = assay: Antidiuretic activity in sc dosed Sprague-Dawley rat assessed as inhibition of U50488-induced urine output administered immediately after water loading measured 5 hrs after first dose; format: functional, organism-based; outline: as §1

In the case of CC(C)[C@@H](CN1CC[C@@](C)(c2cccc(O)c2)[C@@H](C)C1)NC(=O)[C@H]1Cc2ccc(O)cc2CN1, the Activity (Rattus norvegicus [1]) is reported as “Dose-dependent effect” and the Activity (Rattus norvegicus [2]) is reported as “Dose-dependent effect”.
In the case of CC(C)[C@@H](CN1CC[C@@](C)(c2cccc(O)c2)[C@@H](C)C1)NC(=O)[C@@H]1CCc2cc(O)ccc2C1, the Activity (Rattus norvegicus [1]) is reported as “inactive” and the Activity (Rattus norvegicus [2]) is reported as “Dose-dependent effect”.
